Here are results for 37 variants from the RNAGym collection of RNA variant scans (doi:10.1126/science.aae0568).

This sample holds only a part of the variants without activity.

To fix the notation:
B1: tRNA (parent)
chain: GUUCCGUUGGCGUAAUGGUAACGCGUCUCCCUCCUAAGGAGAAGACUGCGGGUUCGAGUCCCGUACGGAACG

This series covers variants of B1. Put plainly: yeast fitness relative to wild type (ratio to wild type); higher = fitter; tRNA-Arg(CCU), competitive growth, 37 C, YPD. The method in brief:
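Gene amplicons from the start population and from each of six end populations were read by 100-nucleotide paired-end sequencing. Those end populations came from pooled Saccharomyces cerevisiae strains carrying tRNA-Arg(CCU) gene variants at the native locus, competed in YPD at 37°C for 24 hours. Fitness relative to wild type was worked out from changes in genotype frequencies. Genotypes needed ≥ 100 starting reads, and estimates < 0.5 were set to 0.5.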
As to GUUCCGUUGGCGUAAUGGUAACGCGUCUCACUCCUAAGGAGAAGACUGCGGGUUCGAGUCCCGGACGGAACG [C30A U64G], the yeast fitness was determined as 0.793.

On to GUUCCGUUGGCGUAAUGGUAACGCGUCUCGCUCCUAAGGAGUAGGCUGCGGGUUCGAGUCCCGUACGGUACG [C30G A42U A45G A69U], for which the yeast fitness was no more than 0.5.

On to GUUUCGUUGGCGUAAUGGUAACGCGUCUCCCUCCUCAGGAGAAGACUGCGGGUUCGAGUCACGUACGGAACG [C4U A36C C61A], for which the yeast fitness is 0.705.

Take GUUCCGUUGGCGUAAUGGUAUCGCGUCUCGUUCCUAAGGAGAAGACUCCGGGUUCGAGUCCCGUACGGAACG [A21U C30G C31U G48C]: the yeast fitness came out at 0.753.

For the variant GUUCCGUUCGCGUAAUGGUAACGCGUCUCCCUCCUAAGGAGAGGACUGCGGGUUCGAGUCCCGUACGGAACG [G9C A43G], the yeast fitness came out at 0.706.

Turning to GUUCCGUUGGAGUAAUGGUAACGCGUCUCCCUCCUAUGGAGAAGACUGCGGGUUCGAGUCCAGUAUGGAACG [C11A A37U C62A C66U], the yeast fitness was no more than 0.5.

On to GUUCCGUUGACGUAAUGGUAACGCGUCUCCCUCCCAAGGAGAAGACUGCGGGUUCAAGUCCCGUACGGAACG [G10A U35C G56A], for which the yeast fitness is no more than 0.5.

Consider GUUCCGUUGGCGUAAGGGUAACGCGUCUCCCUCCUAAGGAGAAGACUGCGGGCUCGAGUCGCGUACGGAACG [U16G U53C C61G], for which the yeast fitness was no more than 0.5.

Turning to GUUCCGUUGGCGUAAUGGUAAAGCGUCCCCCUCCUAAGGAGAAGACUGCGGGUUCGAGUCCCGUACAGAACG [C22A U28C G67A], the yeast fitness was 0.538.

With GUUCCGUUGGCGUAAUGGUUAGGCGUCUCCCUCCUAAGGGGAAGACUGCCCGUUCAAGUCCCGUACGGAACG [A20U C22G A40G G50C G51C G56A], the yeast fitness was no more than 0.5.

On to GUUCCGUUGGCGUAAUGGUAACGCGUCUCCCUCCUGAGGAGAAGACUGUGGGUUCGAGUCCCGUACGGAACG [A36G C49U], for which the yeast fitness stood at 1.02.

In the case of GUUCCGUUGGCGUAAUGGUAACGCGUCUCCUUCCUAAGGAGAAGACUGCGGGCUCGAGUCCUGUACGGAACG [C31U U53C C62U], the yeast fitness is no more than 0.5.

Regarding GUUCCGUUAGCGUAAUCGUAACGCGUCUCCCUCCUAAGGAGAUGACUGCGGGUUCGAGUCCCGUACGGAACG [G9A G17C A43U], the yeast fitness is no more than 0.5.

In the case of GUUCUGUUGGCGUAAUGGUAACGAGUCUCCCUCCUAAGCAGAAGACUGCGGGUUCGAGUCCCGUACGGACCG [C5U C24A G39C A70C], the yeast fitness was no more than 0.5.

Regarding GUUACGUUGGCGUAAUUGUAACGCGUCUCCCUCCUAAGGAGAAGAAUGCGGGUUCGAGUCCCGUACGGAACG [C4A G17U C46A], the yeast fitness turned out to be 0.645.

As for GUUCCCUCGGCGUAAUGGUAACGCGUCUCCCUCCUAAGGAGAAGACUGCGGGUUCGACUCCCGUACGGAACG [G6C U8C G58C], the yeast fitness was 0.685.

As for GUUCCGUUGGCGUAAUGGAAACGGGUUUCACUCCUGAGGAGAAGACUGCGGCUUCGAGUCCCGUACGGAACG [U19A C24G C27U C30A A36G G52C], the yeast fitness is no more than 0.5.

Turning to GUUCCGUUGGCGUAAUGGUAACGCGUCUCCCUCCUAAGGAGAAGACUGCGGGUUCGAGUCCCAUACGGACCG [G63A A70C], the yeast fitness turned out to be 0.973.

For GUUCGGUUGGCGUAAUGGUAACGCGUCGCCCUCCUAACGAGAAGACUGCGGGUUCGAGUCCCGUACGGAACG [C5G U28G G38C], the yeast fitness is no more than 0.5.

On to GUUCCGUUGGCGUAAUGGUUACGCGUCUCCCUACUAAGGAGAAGACUGCGGGUUCGAGUCCCGUACGGAACG [A20U C33A], for which the yeast fitness came out at 0.653.

GGUCCGUUGGCGUAAUGGUAACGCGUCUCCCUCCUAAGGAGAAGAAUGCGGGUUCGAGUCCCCUACGGAACG [U2G C46A G63C]: the yeast fitness was 0.56.

On to GUUCCGUUGGCGUAAUGGCAACGCGUCUCCCUCCUAAGGAGAAGACUGCGGGUUCGCGUCCCGUACGGAACG [U19C A57C], for which the yeast fitness came out at 0.594.

Regarding GUUCCGUUGGCGUAAUGGUAACGCGUUUCCCUCCUGAGGAGAAGACUGCGGGUUCGAGUCCCGUACGGAACG [C27U A36G], the yeast fitness stood at 0.85.

As for GUUCCGUUGGCGUAAUGGGAACGCGUCUCCCUCCUAAGGAAAAGACUCUGGGUUCGCGUCCCGUACGGAUCG [U19G G41A G48C C49U A57C A70U], the yeast fitness was no more than 0.5.

Turning to GUUCCGUUGGCGUAAUGGUAACACGUCUCUCUCCUAAGGAGAAGACUGCGGGUUGGCGUCACGUACGGAACG [G23A C30U C55G A57C C61A], the yeast fitness was no more than 0.5.

With GUUCCGUUGGCGUAAUGGAAACGCGUCUCCCUCGUAAGGAGAAGACUGCGGGUUCGUGUCCCGUACGGAACG [U19A C34G A57U], the yeast fitness is no more than 0.5.

With GUUCCGUUGGCGUAAUGGUAACGCGUCUCCCUCUUAAGGAGAAGACUGCGGGUUCGAGUCUCGUACGGAACG [C34U C61U], the yeast fitness turned out to be 1.

On to GUUCCGUUGGCGUAAUGGUAACGCGUCUCCCUCCUAAGGAGAAGACUGCGGGUUCGAGACCCAUACGGAACG [U59A G63A], for which the yeast fitness is 0.872.

In the case of GUUCCGUUGGCGUAAUGAUUACGCGUCUCCCUCUUGAGGAGAAGACUGCGGGUUCGAGUCCCGUACGGAACG [G18A A20U C34U A36G], the yeast fitness was no more than 0.5.

As to GUUCCGUUGGCGUAAUAGUAACGCGUCUCCCCCCUAGGGAGAAGACUGCGGGUUCGAGUCCCGUACGGCACG [G17A U32C A37G A69C], the yeast fitness worked out at 0.5.

For GUUCCGUUGGCGUAAUGGUAAAGCGUCUCCGUCCCAAGGAGAAGACUGCGGGUUCGAGUCCCGUACGGAACG [C22A C31G U35C], the yeast fitness is no more than 0.5.

As to GUUCCGUUGGCGUAAUGGUAAUGCGUCUCCCUCCUAAGGAGAAGACUGCGGAUUCGUGUCCCGUACGGAACG [C22U G52A A57U], the yeast fitness was no more than 0.5.

In the case of GUUCAGUUGGGGUAAUGGUAACGCGUCUCCCUCCUAAGGAGAAGACUCCGGGUUCGAGUCCCGUACGGAACG [C5A C11G G48C], the yeast fitness is no more than 0.5.

With GUUCCGUUGGCGUAAUGGUAAUGCGUCUCCCUCCUAAGGUGAAGACCGCGGGUUCGAGUCCCGUACGGAACG [C22U A40U U47C], the yeast fitness came out at 0.544.

Consider GCUCCGUUGGCGUAAUGGUAAGGCGUCUCCCUCCUAAGGAGAAGACUGCGGGUUCGAGUCCCGUACGGAACG [U2C C22G], for which the yeast fitness turned out to be 0.878.

On to GUUCCGUUGACGUAAUGGUAACGCGUCUCCCUCCUAAGGAGAAGGCUGCGGGUUCGAGUCCCGUACGGAACG [G10A A45G], for which the yeast fitness turned out to be 0.839.

For GUUCCGUUGGCGUAAUGGUAACGCGUCUCCGUCCUAAGGAGAUGAGUGCGGGUUCGAGUCCCGUAUGGAUCG [C31G A43U C46G C66U A70U], the yeast fitness was no more than 0.5.
